ChEMBL document CHEMBL1151787, “Salicylanilides: selective inhibitors of interleukin-12p40 production” (Bioorg Med Chem, 2008)
Active and inactive are the calls of the source. The calls are words filed in the database; no cut-off is given here.

Tests used:
[1] = Inhibition of CD40L, IFN-gamma and IL18 mixture-induced IL6 production in mouse DC-B cells after 18 to 24 hrs by fluorescence immunoassay; assay type: functional, cell-based
In short: (§1)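 DC-B cells grown in GM-CSF (20 ng/mL) medium and passaged every 48 h. Cells were mixed with compound in low-serum assay medium (0.4% DMSO) and stimulated with murine CD40L 2 ng/mL, IL-18 40 ng/mL and IFN-gamma 20 ng/mL (final). Incubation was 18–24 h at 37 °C, 5% CO2. Supernatant IL-12p40 or IL-6 was measured by europium sandwich immunoassay (biotinylated detection antibody, Eu-streptavidin, 615 nm). Ten concentrations were tested, in triplicate, and results were expressed as percent of control versus concentration.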

[2] = Inhibition of CD40L, IFN-gamma and IL18 mixture-induced IL12p40 production in mouse DC-B cells after 18 to 24 hrs by fluorescence immunoassay; assay type: functional, cell-based; in short: as §1
[3] = Cytotoxicity against CD40L, IFN-gamma and IL18 mixture-stimulated mouse DC-B cells at <100 nM after 18 hrs by CellTiter-Glo assay; assay type: cell-based
In short: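 Murine dendritic cell line DC-B treated with test compound, then stimulated as in the cytokine assay (mouse CD40L, IL-18, IFN-gamma) and incubated 18 h. CellTiter-Glo reagent added in volume equal to the culture. Plates shaken 2 min to lyse cells, then left 10 min without shaking. Luminescence read on a microplate reader.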

Mus musculus = species: Mus musculus; test: Inhibition of CD40L, IFN-gamma and IL18 mixture-induced IL12p40 production in mouse DC-B cells at 10 uM after 18 to 24 hrs by fluorescence immunoassay; assay type: functional, cell-based

SMILES	IC50 [1]	IC50 [2]	Activity [3]	Activity (Mus musculus)
O=C(Nc1cc(Cl)cc(Cl)c1)c1cc([N+](=O)[O-])ccc1O	170 nM	410 nM	Non-toxic	–
O=C(O)CN(C(=O)c1ccccc1O)c1cc(Cl)cc(Cl)c1	> 10000 nM	> 10000 nM	Non-toxic	–
O=C(Nc1ccccn1)c1ccccc1O	> 10000 nM	> 10000 nM	Non-toxic	–
O=C1c2cccc(O)c2C(=O)N1c1cc(Cl)cc(Cl)c1	> 10000 nM	> 10000 nM	Non-toxic	–
Oc1ccc(Br)cc1CNc1cc(Cl)cc(Cl)c1	1700 nM	2700 nM	Non-toxic	–
O=C(Nc1cc(Cl)cc(Cl)c1)c1ccccc1NS(=O)(=O)c1ccc(Cl)c([N+](=O)[O-])c1	220 nM	240 nM	Non-toxic	–
O=C(Nc1ccc(Cl)c(Cl)c1)c1cc(Cl)ccc1O	130 nM	130 nM	Non-toxic	–
O=C(Nc1cc(Cl)cc(Cl)c1)c1ccccc1O	> 10000 nM	13 nM	Non-toxic	–
CN(C(=O)c1ccccc1O)c1cc(Cl)cc(Cl)c1	> 10000 nM	> 10000 nM	Non-toxic	–
O=c1oc2cc(Cl)ccc2c(=O)n1-c1cc(C(F)(F)F)cc(C(F)(F)F)c1	350 nM	280 nM	Non-toxic	–
O=C(Nc1cccc(Cl)c1)c1ccccc1O	> 10000 nM	5100 nM	Non-toxic	–
O=C(Nc1cc(Cl)cc(Cl)c1)c1ccccc1OCc1ccccc1	> 10000 nM	> 10000 nM	Non-toxic	inactive
O=C(Nc1cc(C(F)(F)F)ccc1Cl)c1ccccc1O	1800 nM	200 nM	Non-toxic	–
O=C(Nc1cc(Cl)cc(Cl)c1)c1cc(Br)ccc1O	300 nM	13 nM	Non-toxic	–
O=C(Nc1cc(Cl)c(Cl)cc1Cl)c1ccccc1O	> 10000 nM	45 nM	Non-toxic	–
O=C(Nc1ccc(O)cc1)c1ccccc1O [OSALMID]	> 10000 nM	> 10000 nM	Non-toxic	–
O=C(Nc1cc(C(F)(F)F)cc(C(F)(F)F)c1)c1ccccc1O	740 nM	120 nM	Non-toxic	–
O=C(Nc1cc(Cl)cc(Cl)c1)c1ccc([N+](=O)[O-])cc1O	250 nM	320 nM	Non-toxic	–
O=C(Nc1cc(Cl)c(Cl)cc1Cl)c1cc(Br)ccc1O	640 nM	74 nM	Non-toxic	–
Cc1cc(C)cc(NC(=O)c2ccccc2O)c1	> 10000 nM	> 10000 nM	Non-toxic	–
